Reference: article PMC5912169 (Bioorganic & medicinal chemistry letters, 2018)

What was measured:
[1] = tested on: T. brucei (STIB795); test: In vivo antitrypanosomal activity, T. b. brucei STIB795-Luc mouse model; set-up: species or system mice; settings: 4 consecutive days
Outline: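 Groups of four female NMRI mice were infected ip with 1 × 10⁴ bloodstream-form T. b. brucei STIB795-Luc. Test compound was given ip in water plus 10% DMSO from 3 days post-infection, with an untreated control group. Parasitemia was tracked by live imaging, and moribund mice were euthanized.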

[2] = target: T. brucei cathepsin L (rhodesain) (Trypanosoma brucei rhodesiense, UniProt Q95PM0); test: Rhodesain inhibition assay; type: biochemical; settings: 1 hour pre-incubation
Outline: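 Rhodesain was expressed in Pichia pastoris and used at 0.8 nM final in 50 mM sodium acetate pH 5.5 with 2 mM DTT and 0.01% Triton X-100. It was pre-incubated 1 h with test compound (20 μM final), then Z-Phe-Arg-AMC (10 μM) was added. Cleavage rate (RFU/sec) was read at 25 °C, λex 355/λem 460 nm. E-64 (10 μM) served as positive control.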

[3] = target: human cathepsin L (Homo sapiens, UniProt P07711); test: Human cathepsin L inhibition; type: biochemical; settings: from 0.1 μM to 125 μM; 1 hour pre-incubation
Outline: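 Human liver-derived cathepsin L (0.58 nM) in 400 mM sodium acetate pH 5.5 with 8 mM DTT, 4 mM EDTA and 0.01% Triton X-100. Pre-incubated 1 h with test compound, then Z-Phe-Arg-AMC (20 μM, concentration as added) in sodium acetate buffer. Substrate cleavage was followed as fluorescence rate (RFU/sec) at 25 °C, λex 355/λem 460 nm.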

human cathepsin L, sequence (P07711 114-333): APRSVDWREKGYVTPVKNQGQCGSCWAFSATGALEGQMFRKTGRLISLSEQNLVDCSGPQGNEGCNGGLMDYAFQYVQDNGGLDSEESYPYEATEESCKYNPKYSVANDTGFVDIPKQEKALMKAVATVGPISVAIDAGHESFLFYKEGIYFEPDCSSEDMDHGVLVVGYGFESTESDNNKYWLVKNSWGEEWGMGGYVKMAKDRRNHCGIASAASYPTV

Compound | parasites in infected mice 24 hours posttreatment ([1]; 50 mg/kg/day intraperitoneally) | parasites in infected mice 24 hours posttreatment ([1]; 100 mg/kg/day intraperitoneally) | inhibition of rhodesain at 20 μM [2] | inhibitory activity against human cathepsin L [3]
O=C(Cc1ccc(OC/C=C/S(=O)(=O)c2ccccc2)cc1)Nc1cccc2cccnc12 [Compound 9] | positive for parasites | positive for parasites | – | –
O=C(N[C@H](/C=C/S(=O)(=O)c1ccccc1)CCc1ccccc1)c1cccc2cccnc12 [Compound 27] | – | – | completely inactivate | inactive
